High-throughput results (PubChem BioAssay)
Sampled rows, rich in hits. Any-hit rate of the full collection: about 3.5%.
MrgX1 allo act: allosterically activates human MrgX1 receptor signaling | MrgX1-HEK293, Fluo-4 calcium flux, FDSS; active compounds read high | B-score at 10 µM | actives 0.63% (n = 310,000);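 active = plate-corrected calcium response at least 3 library SD above typical, normal starting fluorescence, not activating the receptor alone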;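 also: compound read alongside a low EC10 to EC30 dose of BAM8-22 agonist; peak minus trough fluorescence over baseline measured at the second addition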
Target sequence (Q96LB2 whole entry, looked up): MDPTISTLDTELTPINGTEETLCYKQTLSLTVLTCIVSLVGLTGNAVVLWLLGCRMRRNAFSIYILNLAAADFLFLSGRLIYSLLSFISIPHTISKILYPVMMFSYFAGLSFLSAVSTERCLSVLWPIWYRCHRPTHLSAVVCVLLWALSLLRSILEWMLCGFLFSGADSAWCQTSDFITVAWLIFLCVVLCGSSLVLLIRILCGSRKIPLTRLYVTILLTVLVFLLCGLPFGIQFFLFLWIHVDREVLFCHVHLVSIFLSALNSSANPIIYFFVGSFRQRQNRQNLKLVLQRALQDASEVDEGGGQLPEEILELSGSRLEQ
MrgX1 antag: antagonists of human MrgX1 receptor. actives 1.3% (n = 310,000). AID 588676. B-score at 10 µM. MRGX1-HEK293 calcium flux, Fluo-4, BAM8-22 antagonism; active compounds read low. Q96LB2;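 active = calcium-response B-score plate-corrected more than 3 library SD below zero, starting fluorescence within 5 deviations, no agonist response on first addition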;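 also: peak minus trough fluorescence over baseline after final BAM8-22 challenge near maximal dose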
MrgX1 ag: activates human MrgX1 receptor signaling; MrgX1-HEK293 cells, Fluo-4 calcium fluorescence, agonist mode; active compounds read high; B-score at 10 µM; actives 0.44% (n = 310,000); Q96LB2; AID 588627;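 active = calcium response B-score plate-corrected fluorescence ratio at least 3 library SD, with starting fluorescence B-score inside 5 SD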
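Material – MrgX1-expressing HEK293 cells · Input – 15,000 cells seeded per well · Dosing – compound as first of three additions · Times – overnight seeding, then 1 h dark dye loading · Measured by – kinetic Fluo-4 NW fluorescence of intracellular calcium · Read-out – B-scored fluorescence response ratio · Benchmarks – positive and negative control wells on each plate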
RGS4 act: RGS4 potentiation or activation | HEK293 M3R/inducible RGS4, carbachol calcium flux Fluo4; active compounds read low | B-score at 10 µM | actives 0.92% (n = 310,000) | AID 463111;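 active = B-score of the integrated calcium signal more than 4 SD below the library mean, with starting fluorescence not abnormally high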;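 also: negative B-score means reduced calcium response which marks RGS4 activation or potentiation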
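Reagent: ECmax carbachol challenge; Test system: M3R-expressing HEK293 line, RGS4 induced by doxycycline; Schedule: overnight RGS4 induction, 30 min dye load 37 °C, 20 min compound RT; Detection: calcium dye Fluo4 fluorescence; Read-out: Agonist-evoked peak-minus-minimum fluorescence over baseline, integrated ratio, B score.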
RGS4 block: inhibitors of human RGS4; P49798; AID 463165; HEK293 M3R/RGS4 inducible, Fluo-4 calcium flux; active compounds read high; triggered by carbachol at its EC20; actives 0.45% (n = 310,000); B-score at 10 µM;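 active = B-score, a plate-corrected calcium signal, over three deviations above library mean, with baseline fluorescence within five deviations of library mean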;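 also: RGS4 expression induced by doxycycline in cells with stable M3 receptor; B-score is computed from the integrated fluorescence ratio over baseline after carbachol; higher B-score means a larger calcium signal and so more RGS4 inhibition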
Target sequence (P49798 whole entry, looked up): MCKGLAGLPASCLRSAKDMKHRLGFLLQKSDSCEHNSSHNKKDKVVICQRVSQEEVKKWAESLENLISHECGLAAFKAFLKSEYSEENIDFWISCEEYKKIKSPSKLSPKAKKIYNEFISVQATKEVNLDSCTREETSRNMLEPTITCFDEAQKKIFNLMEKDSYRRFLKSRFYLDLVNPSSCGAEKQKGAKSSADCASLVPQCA
Of the large screens only hits and unclear results are named; the others gave an inactive call.

O=C(O)c1ccc(CNCc2ccc(Cl)cc2)cc1	none
COc1ccc(C(=O)COC(=O)C(CCSC)NS(=O)(=O)c2ccc(Cl)cc2)cc1 (configuration not stated)	none
Cc1ccc(C(=O)NC(=S)NCc2ccccc2)cc1Br	none
CCS(=O)(=O)C1=NSC2=NC(=O)/C(=C\c3ccc(OC(=O)c4ccco4)c(OC)c3)C(=N)N21	MrgX1 allo act 28
Cc1cc(C)nc(SCc2ccc(C(=O)N/N=C/C3CCCCC3)cc2)n1	none
CCN(CC)C(=O)COC(=O)C1=NN(c2cc(C)ccc2C)C(=O)CC1	MrgX1 antag -5.47
Fc1ccc(Cn2c(SCc3ccc(F)c(F)c3)nnc2C(F)(F)F)cc1	RGS4 act -8.5
COC(=O)c1c(-c2ccc(OC)cc2)oc2ccc(-c3ccc(OC)nc3)cc12	none
CC1Nc2ccccc2C(=O)N1NS(=O)(=O)c1ccccc1 (configuration not stated)	none
O=C(CCNC(=O)c1ccc(Br)cc1)Nc1ncccc1O	none
COc1cccc(NC(=O)Nc2ccc(Br)cn2)c1	none
CCN(CC)c1ccc(/C=C2\C(=O)N(c3nnc(C)c(=O)[nH]3)N=C2C)cc1	MrgX1 ag 41.6
CCOc1cccc(CNc2ccc(O)cc2)c1OCc1ccccc1Cl	MrgX1 ag 29
O=C1N=NC(=O)N1c1ccccc1	none
CC(C)C[C@@]12C(=O)N(c3cccc(Br)c3)C(=O)N1[C@H](c1ccc(F)cc1)[C@@H]1C(=O)N(C3CCCCC3)C(=O)[C@@H]12	none
COc1cc(/C=C2/SC(=S)N(C)C2=O)ccc1OC(=O)c1ccco1	MrgX1 antag -5
CC1Nc2ncnc(N3CCN(c4ccccc4)CC3)c2N(Cc2ccc(Br)cc2)C1=O (configuration not stated)	none
CC1CCN(Cc2ccc(NC(=O)C3CCN(c4nnc(-n5cccc5)s4)CC3)cc2)CC1	RGS4 act -8.2
Cn1nc(C(F)(F)F)c(-c2ccc(F)cc2)c1NC(=O)c1cccnc1	none
CCOC(=O)c1sc(=S)n(-c2ccccc2Cl)c1C	RGS4 act -9.3
O=C(/C=C/c1c(F)cccc1Cl)NCc1ccco1	MrgX1 antag -4.5
O=C(Nc1nnc(-c2ccc(F)cc2)o1)c1cccc([N+](=O)[O-])c1	MrgX1 ag 58.1
O=C(CCNS(=O)(=O)c1ccccc1)N1CCCCCC1	RGS4 act -7.1
CCOc1ccc(CCNC(=O)COC(=O)c2ccc(OC(C)C)cc2)cc1OCC	MrgX1 antag -4.8
Cc1[nH]n(-c2ccccc2)c(=O)c1C=Nc1ccc(S(N)(=O)=O)cc1	none
CC(C)c1ccc(S(=O)(=O)/N=C2/C=C(Sc3ncn[nH]3)C(=O)c3ccccc32)cc1	MrgX1 allo act 8.6 (no result: RGS4 act, RGS4 block)
CCCc1cc(=O)n2[nH]c(NCc3ccccc3Cl)nc2n1	none
CCOC(=O)CSc1nc2ccc(NC(=O)CSc3nnnn3Cc3ccccc3)cc2s1	MrgX1 allo act 6.9
O=C(N/N=C\c1cc([N+](=O)[O-])ccc1N1CCOCC1)c1ccccn1	MrgX1 antag -4.54
Cc1cccc(CN2C(=O)CCSc3ccc(Cl)cc32)c1	none
O=C(CSc1nnc(CNc2ccc(F)cc2)n1Cc1ccccc1)NCc1ccccc1	MrgX1 antag -6.4
Cc1cc(NS(C)(=O)=O)c(=O)n(Cc2c(F)cccc2Cl)c1	none
C=CCn1c(SCCOc2ccccc2)nnc1C(C)NC(=O)c1ccccc1 (configuration not stated)	none
Cc1ccc(C)c(N(CC(=O)NCCSCc2ccco2)S(C)(=O)=O)c1	none
O=C(NCCN1CCOCC1)C1CCCN(S(=O)(=O)c2ccc(F)cc2)C1 (configuration not stated)	none
Cn1c(=O)n(CCc2ccccc2)c(=O)c2c1nc1n2CCCN1CCc1ccccc1	RGS4 act -7.7
N#C/C(=C\c1ccc(N2CCOCC2)o1)C(=O)Nc1ccc(O)cc1	none
CCN1C(Nc2ccccc2)=NC[C@@H]1CC(C)C	none
O=C(NCc1ccccc1Cl)c1cnc2n(c1=O)CCS2	MrgX1 antag -4.7
CN1CCN(Cc2ccc(Sc3ccc(Cl)cc3)c([N+](=O)[O-])c2)CC1	RGS4 act -8.3
COc1ccc(NC(=O)c2ccc(NS(=O)(=O)c3c(C)noc3C)cc2)cc1OC	none
CCOC(=O)C(CC)(CCC(=O)O)c1csc(Nc2ccc(C)cc2)n1 (configuration not stated)	MrgX1 antag -7.4
CCn1c(C)nc2cc(C(=O)NNC(=S)NC(=O)c3ccccc3)ccc21	MrgX1 allo act 7.4
CCOc1ccc(-n2nc3c(=O)n(CCN4CCCCC4)nc(C)c3c2C)cc1	RGS4 act -8.5
COc1ccc(-n2c(CCc3ccccc3)nnc2SCC(=O)c2ccccc2)cc1	none
CC(C)NC(=O)CSc1nnc(-c2ccncc2)n1-c1ccccc1	none
CC(C)c1c(Cl)c(O)c(-c2ccccc2)c(=O)n1-c1ccc(F)cc1	MrgX1 antag -5.3
CC(=O)CCc1oc2c([N+](=O)[O-])cccc2c1-c1ccc(C)o1	none
